Laboratory results reported in ChEMBL document CHEMBL3108713, “Identification of ML251, a Potent Inhibitor of T. brucei and T. cruzi Phosphofructokinase” (ACS Med Chem Lett, 2014).
In brackets after ≈: the same amount, converted by molar mass.

Key:
[1] = target: T1, ATP-dependent 6-phosphofructokinase (Trypanosoma cruzi) (UniProt Q4E657); assay: Inhibition of Trypanosoma cruzi PFK at 57 uM
T1 sequence (whole entry): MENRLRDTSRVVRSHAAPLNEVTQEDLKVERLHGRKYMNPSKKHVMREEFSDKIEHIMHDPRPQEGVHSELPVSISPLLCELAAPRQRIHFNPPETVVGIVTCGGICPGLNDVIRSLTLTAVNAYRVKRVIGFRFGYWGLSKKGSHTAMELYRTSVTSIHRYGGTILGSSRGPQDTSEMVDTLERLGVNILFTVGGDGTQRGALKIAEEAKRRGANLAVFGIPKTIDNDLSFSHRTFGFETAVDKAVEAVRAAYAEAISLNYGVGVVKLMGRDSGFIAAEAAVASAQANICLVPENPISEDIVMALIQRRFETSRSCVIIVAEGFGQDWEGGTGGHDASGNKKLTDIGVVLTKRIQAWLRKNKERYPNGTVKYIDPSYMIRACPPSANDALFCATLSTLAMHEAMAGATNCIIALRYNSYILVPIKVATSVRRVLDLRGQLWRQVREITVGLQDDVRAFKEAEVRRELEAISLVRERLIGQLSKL
Method in brief: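 PFK activity is measured by coupling ADP production to ADP-Glo luciferase luminescence at end point. Percent inhibition is recorded at 57 μM, the highest concentration of the dose series, with at least 3 separate experiments averaged.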

[2] = target: T2, ATP-dependent 6-phosphofructokinase (Trypanosoma brucei, UniProt O15648); assay: Inhibition of Trypanosoma brucei PFK-mediated ADP production using ATP/fructose-6-phosphate as substrate by luciferase based luminescence assay
T2 sequence (O15648 whole entry): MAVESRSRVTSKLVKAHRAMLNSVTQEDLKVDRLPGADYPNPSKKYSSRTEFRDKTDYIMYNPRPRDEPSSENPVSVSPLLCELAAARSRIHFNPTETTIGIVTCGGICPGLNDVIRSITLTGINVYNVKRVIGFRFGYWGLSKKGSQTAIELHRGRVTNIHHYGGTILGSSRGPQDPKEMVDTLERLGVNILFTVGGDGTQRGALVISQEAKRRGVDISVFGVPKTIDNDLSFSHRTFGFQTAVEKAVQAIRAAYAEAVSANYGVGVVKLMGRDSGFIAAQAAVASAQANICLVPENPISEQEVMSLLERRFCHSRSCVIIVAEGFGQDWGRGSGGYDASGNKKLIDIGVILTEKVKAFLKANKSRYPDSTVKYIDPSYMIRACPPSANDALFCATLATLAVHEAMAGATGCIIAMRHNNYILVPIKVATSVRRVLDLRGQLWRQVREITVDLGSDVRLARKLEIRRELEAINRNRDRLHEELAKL
Method in brief: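 Recombinant enzyme; ADP formed by PFK detected with modified luciferase (ADP-Glo) luminescent end-point in 1536-well format.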

[3] = target: T3, ATP-dependent 6-phosphofructokinase (Trypanosoma cruzi, UniProt Q4E657); assay: Inhibition of Trypanosoma cruzi PFK
T3 sequence (Q4E657 whole entry): T1 sequence (whole entry)

[4] = target: T4, ATP-dependent 6-phosphofructokinase (Trypanosoma brucei) (UniProt O15648); assay: Inhibition of Trypanosoma brucei PFK-mediated ADP production using ATP/fructose-6-phosphate as substrate at 57 uM by luciferase based luminescence assay
T4 sequence (whole entry): T2 sequence (O15648 whole entry)
Method in brief: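 Recombinant T. brucei PFK; ADP formed by the enzyme is converted to a luminescent signal by a modified luciferase ADP-Glo detection, read at end point.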

[5] = Half life in mouse liver microsomes; format: ADME, Microsome
[6] = Half life in rat liver microsomes; format: ADME
[7] = tested on: Trypanosoma brucei brucei; assay: Antitrypanosomal activity against Trypanosoma brucei brucei Lister 427 assessed as cell viability after 72 hrs by alamar blue assay; format: functional
[8] = Aqueous kinetic solubility of the compound; format: physicochemical; conditions: buffer; read-out: Kinetic_solubility
[9] = Cytotoxicity against human MRC5 cells assessed as intracellular ATP content after 72 hrs by Cell titer-Glo luminiscent assay; format: cell-based

Compound	inhibition [1] [%]	IC50 [2] [µM]	IC50 [3] [µM]	inhibition [4] [%]	half-life [5] [h]	half-life [6] [min]	Activity [7]	EC50 ([7]; Lister 427, 72 h, read-out: ED50 (the source's name)) [µM]	solubility kinetic [8] [µg/mL]	CC50 at 72 h [9] [µM]
O=C(Cc1ccc(Cl)c(Cl)c1)Nc1ccc(S(=O)(=O)Nc2ccc(C(=O)O)cc2)cc1	> 80	0.16	0.29	> 80						
Cc1ccc(C(=O)Nc2ccc(S(=O)(=O)O)c3cc(S(=O)(=O)O)cc(S(=O)(=O)O)c23)cc1NC(=O)c1cccc(NC(=O)Nc2cccc(C(=O)Nc3cc(C(=O)Nc4ccc(S(=O)(=O)O)c5cc(S(=O)(=O)O)cc(S(=O)(=O)O)c45)ccc3C)c2)c1 [SURAMIN]		3								
Cc1cc(NS(=O)(=O)c2cccc(NC(=O)Cc3ccc(Cl)c(Cl)c3)c2)no1	> 80	16.3	16.3	> 80						
Cc1cc(NS(=O)(=O)CCNC(=O)Cc2ccc(Cl)c(Cl)c2)no1	> 80	32.6	16.3	> 80						
Cc1cc(NS(=O)(=O)c2ccc(NC(=O)Cc3ccc(Cl)c(Cl)c3)cc2)no1	> 80	0.41	0.23	> 80	6.8	9.7	Dose-dependent effect	26.8	23.3 (≈ 52.9 µM)	> 46
Cc1cc(NS(=O)(=O)c2ccc(NC(=O)c3ccc(Cl)c(Cl)c3)cc2)no1	> 80	14.6	20.6	> 80						
CN(C)c1cccc(NS(=O)(=O)c2ccc(NC(=O)Cc3ccc(Cl)c(Cl)c3)cc2)c1	> 80	5.8	11.6	> 80						
Cc1cc(NS(=O)(=O)c2ccc(C(=O)NCc3ccc(Cl)c(Cl)c3)cc2)no1	> 80	5.16	2.91	> 80						
Cc1cc(N(C)S(=O)(=O)c2ccc(NC(=O)Cc3ccc(Cl)c(Cl)c3)cc2)no1	> 80	2.91	2.06	> 80						
O=C(Cc1ccc(Cl)c(Cl)c1)Nc1ccc(S(=O)(=O)Nc2cncnc2)cc1	> 80	0.82	0.73	> 80						
O=C(Cc1ccc(Cl)c(Cl)c1)Nc1ccc(S(=O)(=O)Nc2nncs2)cc1	> 80	0.112	0.052	> 80						
O=C(Cc1ccc(Cl)c(Cl)c1)Nc1ccc(S(=O)(=O)Nc2ccccc2)cc1	> 80	16.3	16.3	> 80						
Cc1cc(NC(=O)c2csc(NC(=O)Cc3ccc(Cl)c(Cl)c3)n2)no1		> 57	> 57							
Cc1cc(NS(=O)(=O)c2ccc(NC(=O)Cc3ccc(Cl)c(F)c3)cc2)no1	> 80	0.7	0.65	> 80						
Cc1cc(NS(=O)(=O)c2ccc(NC(=O)Cc3ccc(Cl)c(Cl)c3)cc2)n(C)n1	> 80	2.31	1.16	> 80						
O=C(Cc1ccc(Cl)c(Cl)c1)Nc1ccc(S(=O)(=O)Nc2cccc(O)c2)cc1	> 80	1.46	1.63	> 80						
O=C(Cc1ccc(Cl)c(Cl)c1)Nc1ccc(S(=O)(=O)O)cc1	> 80	0.65	0.46	> 80						
Cc1cc(NS(=O)(=O)c2ccc(NS(=O)(=O)Cc3ccc(Cl)c(Cl)c3)cc2)no1		37	> 57	> 80						
Cc1cc(NS(=O)(=O)c2ccc(NC(=O)Cc3ccc4ccccc4c3)cc2)no1	> 80	6.51	1.83	> 80						
Cc1cc(NS(=O)(=O)C2CCN(C(=O)Cc3ccc(Cl)c(Cl)c3)CC2)no1	> 80	33	13	> 80						
O=C(Cc1ccc(Cl)c(Cl)c1)Nc1ccc(S(=O)(=O)Nc2cccc(C(=O)O)c2)cc1	> 80	0.26	0.58	> 80						

Compound	inhibition [1] [%]	IC50 [2] [µM]	IC50 [3] [µM]	inhibition [4] [%]	half-life [5] [h]	half-life [6] [min]	Activity [7]	EC50 ([7]; Lister 427, 72 h, read-out: ED50 (the source's name)) [µM]	solubility kinetic [8] [µg/mL]	CC50 at 72 h [9] [µM]
Cc1cc(NS(=O)(=O)c2ccc(NC(=O)Cc3ccc(C)c(F)c3)cc2)no1	> 80	5.8	4.6	> 80						
CCOC(=O)c1cccc(NS(=O)(=O)c2ccc(NC(=O)Cc3ccc(Cl)c(Cl)c3)cc2)c1		> 57	> 57							
Cc1cc(NS(=O)(=O)c2ccc(NC(=O)Cc3ccc(Cl)cc3Cl)cc2)no1	> 80	4.61	14.6	> 80						
Cc1cc(NS(=O)(=O)c2ccc(NC(=O)Cc3ccc(C)c(C)c3)cc2)no1	> 80	18.3	6.5	> 80						
O=C(Cc1ccc(Cl)c(Cl)c1)Nc1ccc(S(=O)(=O)Nc2nccs2)cc1	> 80	0.079	0.041	> 80						
Cc1cc(NC(=O)c2ccc(NC(=O)Cc3ccc(Cl)c(Cl)c3)cc2)no1		> 57	> 57							
Cc1cc(NS(=O)(=O)c2ccc(N(C)C(=O)Cc3ccc(Cl)c(Cl)c3)cc2)no1	> 80	6.51	1.3	> 80						
Cc1cc(NS(=O)(=O)c2ccc(NC(=O)Cc3ccc(Cl)c(C(F)(F)F)c3)cc2)no1	> 80	0.68	0.92	> 80						
COc1ccc(CC(=O)Nc2ccc(S(=O)(=O)Nc3cc(C)on3)cc2)cc1OC		> 57	> 57							
Cc1cc(NS(=O)(=O)c2ccc(NC(=O)Cc3cccc(Cl)c3)cc2)no1	> 80	7.3	2.59	> 80						
O=C(Cc1ccc(Cl)c(Cl)c1)Nc1ccc(S(=O)(=O)Nc2cc[nH]n2)cc1	> 80	0.52	0.73	> 80						
Cc1cc(NS(=O)(=O)c2ccc(NC(=O)C(C)(C)c3ccc(Cl)c(Cl)c3)cc2)no1	> 80	36.6	36.5	> 80						
COc1ccc(CC(=O)Nc2ccc(S(=O)(=O)Nc3cc(C)on3)cc2)cc1C	> 80	> 57	20.6							
Cc1cc(NS(=O)(=O)c2ccc(NC(=O)CCc3ccc(Cl)c(Cl)c3)cc2)no1	> 80	5.17	6.51	> 80						
Cc1cc(NS(=O)(=O)Cc2ccc(NC(=O)Cc3ccc(Cl)c(Cl)c3)cc2)no1	> 80	2.59	3.26	> 80						
Cc1cc(NS(=O)(=O)c2ccc(NC(=O)Cc3ccc(Cl)cc3)cc2)no1	> 80	1.83	1.46	> 80						
Cc1cc(NS(=O)(=O)c2ccc(NC(=O)Cc3ccc(F)c(Cl)c3)cc2)no1	> 80	0.73	0.46	> 80						
Cc1cc(NS(=O)(=O)c2ccc(NCCc3ccc(Cl)c(Cl)c3)cc2)no1	> 80	6	16.3	> 80						
Cc1cc(NS(=O)(=O)c2ccc(NC(=O)Cc3ccccc3)cc2)no1	> 80	36.6	20.6	> 80						
O=C(Cc1ccc(F)c(Cl)c1)Nc1ccc(S(=O)(=O)Nc2nccs2)cc1	> 80	0.024	0.12	> 80						
